Experimental data from ChEMBL document CHEMBL3045285, “Synthesis and insecticidal activities of novel anthranilic diamides containing modified N-pyridylpyrazoles” (2010).

What was measured:
Type in all cases: functional
Mythimna separata [1] = test: Insecticidal activity against fourth-instar larval stage of Mythimna separata (Oriental armyworm) in compound pretreated Zea mays L. Tangyu 10 leaves assessed as mortality at 100 mg/l at 25 +/-1 degC after 2 days
Outline: (§1)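 Greenhouse-reared fourth-instar oriental armyworm larvae. Corn (Tangyu 10) leaves laid on moist filter paper in Petri dishes, sprayed with test solution (200 mg/L solution diluted in distilled water), then air-dried. Ten larvae per dish. Held at 25 ± 1 °C; mortality scored dead/alive 2 days post-treatment. Triplicate treatments, Abbott-corrected, 0–100 scale.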

Plutella xylostella [2] = test: Insecticidal activity against second-instar larval stage of Plutella xylostella (diamondback moth) in cabbage leaves assessed as mortality at 5 mg/l at 25 +/-1 degC treated for 3 secs before larva infestation measured after 2 days by leaf-dip method; settings: 48 h
Outline: (§2)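 Greenhouse-reared diamondback moth larvae tested by leaf-dip method at 25 ± 1 °C. Test solution made at 200 mg/L, then diluted with distilled water to working concentrations. Mortality scored dead/alive, corrected with Abbott's formula and expressed on a 0–100 scale.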

Mythimna separata [3] = test: Insecticidal activity against fourth-instar larval stage of Mythimna separata (Oriental armyworm) in compound pretreated Zea mays L. Tangyu 10 leaves assessed as mortality at 20 mg/l at 25 +/-1 degC after 2 days; outline: as §1
Plutella xylostella [4] = test: Insecticidal activity against second-instar larval stage of Plutella xylostella (diamondback moth) in cabbage leaves assessed as mortality at 10 mg/l at 25 +/-1 degC treated for 3 secs before larva infestation measured after 2 days by leaf-dip method; settings: 48 h; outline: as §2
Mythimna separata [5] = test: Insecticidal activity against fourth-instar larval stage of Mythimna separata (Oriental armyworm) in compound pretreated Zea mays L. Tangyu 10 leaves assessed as mortality at 10 mg/l at 25 +/-1 degC after 2 days; outline: as §1
Mythimna separata [6] = test: Insecticidal activity against fourth-instar larval stage of Mythimna separata (Oriental armyworm) in compound pretreated Zea mays L. Tangyu 10 leaves assessed as mortality at 50 mg/l at 25 +/-1 degC after 2 days; outline: as §1
Plutella xylostella [7] = test: Insecticidal activity against second-instar larval stage of Plutella xylostella (diamondback moth) in cabbage leaves assessed as mortality at 2.5 mg/l at 25 +/-1 degC treated for 3 secs before larva infestation measured after 2 days by leaf-dip method; settings: 48 h; outline: as §2
Mythimna separata [8] = test: Insecticidal activity against fourth-instar larval stage of Mythimna separata (Oriental armyworm) in compound pretreated Zea mays L. Tangyu 10 leaves assessed as mortality at 200 mg/l at 25 +/-1 degC after 2 days; outline: as §1
Plutella xylostella [9] = test: Insecticidal activity against second-instar larval stage of Plutella xylostella (diamondback moth) in cabbage leaves assessed as mortality at 1 mg/l at 25 +/-1 degC treated for 3 secs before larva infestation measured after 2 days by leaf-dip method; settings: 48 h; outline: as §2
Plutella xylostella [10] = test: Insecticidal activity against second-instar larval stage of Plutella xylostella (diamondback moth) in cabbage leaves assessed as mortality at 20 mg/l at 25 +/-1 degC treated for 3 secs before larva infestation measured after 2 days by leaf-dip method; settings: 48 h; outline: as §2
Plutella xylostella [11] = test: Insecticidal activity against second-instar larval stage of Plutella xylostella (diamondback moth) in cabbage leaves assessed as mortality at 0.25 mg/l at 25 +/-1 degC treated for 3 secs before larva infestation measured after 2 days by leaf-dip method; settings: 48 h; outline: as §2
Plutella xylostella [12] = test: Insecticidal activity against second-instar larval stage of Plutella xylostella (diamondback moth) in cabbage leaves assessed as mortality at 0.5 mg/l at 25 +/-1 degC treated for 3 secs before larva infestation measured after 2 days by leaf-dip method; settings: 48 h; outline: as §2
Mythimna separata [13] = test: Insecticidal activity against fourth-instar larval stage of Mythimna separata (Oriental armyworm) in compound pretreated Zea mays L. Tangyu 10 leaves assessed as mortality at 5 mg/l at 25 +/-1 degC after 2 days; outline: as §1

Row | SMILES | mortality at 100 µg/mL (Mythimna separata [1]) | mortality at 5 µg/mL (Plutella xylostella [2]) | mortality at 20 µg/mL (Mythimna separata [3]) | mortality at 10 µg/mL (Plutella xylostella [4]) | mortality at 10 µg/mL (Mythimna separata [5]) | mortality at 50 µg/mL (Mythimna separata [6]) | mortality at 2.5 µg/mL (Plutella xylostella [7]) | mortality at 200 µg/mL (Mythimna separata [8]) | mortality at 1 µg/mL (Plutella xylostella [9]) | mortality at 20 µg/mL (Plutella xylostella [10]) | mortality at 0.25 µg/mL (Plutella xylostella [11]) | mortality at 0.5 µg/mL (Plutella xylostella [12]) | mortality at 5 µg/mL (Mythimna separata [13])
1 | CC(=O)OCc1cc(C(=O)Nc2c(C)cc(Cl)cc2C(=O)NC(C)C)n(-c2ncccc2Cl)n1 | 100% | 95% | 100% | 100% | 20% | 100% | 60% | 100% | 0% | 100% | – | – | –
2 | CNC(=O)c1cc(Cl)cc(C)c1NC(=O)c1cc(CNC(=O)C(F)(F)F)nn1-c1ncccc1Cl | 100% | 100% | 100% | 100% | 100% | 100% | 100% | 100% | 80% | 100% | 0% | 40% | 40%
3 | CNC(=O)c1cc(Cl)cc(C)c1NC(=O)c1cc(CNC(C)=O)nn1-c1ncccc1Cl | 100% | – | 0% | – | – | 100% | – | 100% | – | – | – | – | –
4 | CNC(=O)c1cc(Cl)cc(C)c1NC(=O)c1cc(CO)nn1-c1ncccc1Cl | 100% | – | 60% | – | – | 100% | – | 100% | – | – | – | – | –
5 | CNC(=O)c1cc(Cl)cc(C)c1NC(=O)c1cc(COC(=O)c2ccccc2)nn1-c1ncccc1Cl | 100% | – | 40% | – | – | 100% | – | 100% | – | – | – | – | –
6 | CNC(=O)c1cc(Cl)cc(C)c1NC(=O)c1cc(COC(=O)COC(C)=O)nn1-c1ncccc1Cl | 100% | – | 40% | – | – | 100% | – | 100% | – | – | – | – | –
7 | CNC(=O)c1cc(Cl)cc(C)c1NC(=O)c1cc(COC(=O)CCCCl)nn1-c1ncccc1Cl | 100% | – | 60% | – | – | 100% | – | 100% | – | – | – | – | –
8 | CNC(=O)c1cc(Cl)cc(C)c1NC(=O)c1cc(COC(=O)C(F)(F)F)nn1-c1ncccc1Cl | 100% | – | 20% | – | – | 100% | – | 100% | – | – | – | – | –
9 | CNC(=O)c1cc(Cl)cc(C)c1NC(=O)c1cc(COS(=O)(=O)c2ccc(C)cc2)nn1-c1ncccc1Cl | 100% | – | 80% | – | – | 100% | – | 100% | – | – | – | – | –
10 | CNC(=O)c1cc(Cl)cc(C)c1NC(=O)c1cc(COS(C)(=O)=O)nn1-c1ncccc1Cl | 100% | – | 40% | – | – | 100% | – | 100% | – | – | – | – | –
11 | CCCNC(=O)c1cccc(C)c1NC(=O)c1cc(COC(C)=O)nn1-c1ncccc1Cl | 100% | – | 40% | – | – | 100% | – | 100% | – | – | – | – | –
12 | CC(=O)OCc1cc(C(=O)Nc2c(C)cccc2C(=O)NC2CC2)n(-c2ncccc2Cl)n1 | 100% | – | 40% | – | – | 100% | – | 100% | – | – | – | – | –
13 | CC(=O)OCc1cc(C(=O)Nc2c(C)cccc2C(=O)NC(C)C)n(-c2ncccc2Cl)n1 | 100% | 0% | 100% | 60% | 0% | 100% | – | 100% | – | 100% | – | – | –
14 | CC(=O)OCc1cc(C(=O)Nc2c(C)cc(Cl)cc2C(=O)NCc2ccccc2)n(-c2ncccc2Cl)n1 | 100% | – | 40% | – | – | 100% | – | 100% | – | – | – | – | –
15 | CC(=O)OCc1cc(C(=O)Nc2c(C)cc(Cl)cc2C(=O)NC2CC2)n(-c2ncccc2Cl)n1 | 100% | 100% | 100% | 100% | 0% | 100% | 90% | 100% | 60% | 100% | 0% | 40% | –
16 | CNC(=O)c1cc(Cl)cc(C)c1NC(=O)c1cc(COC(C)=O)nn1-c1ncccc1Cl | 100% | 70% | 100% | 90% | 0% | 100% | 45% | 100% | 0% | 100% | – | – | –
17 | CCCCNC(=O)c1cc(C(=O)Nc2c(C)cc(Cl)cc2C(=O)NC)n(-c2ncccc2Cl)n1 | 100% | – | 20% | – | – | 100% | – | 100% | – | – | – | – | –
18 | CNC(=O)c1cc(Cl)cc(C)c1NC(=O)c1cc(C(=O)Nc2ccccc2)nn1-c1ncccc1Cl | 100% | – | 0% | – | – | 100% | – | 100% | – | – | – | – | –
19 | CNC(=O)c1cc(Cl)cc(C)c1NC(=O)c1cc(C(=O)NC(C)(C)C)nn1-c1ncccc1Cl | 100% | – | 40% | – | – | 100% | – | 100% | – | – | – | – | –
20 | CNC(=O)c1cc(Cl)cc(C)c1NC(=O)c1cc(C(=O)NC(C)C)nn1-c1ncccc1Cl | 100% | – | 60% | – | – | 100% | – | 100% | – | – | – | – | –
21 | CNC(=O)c1cc(Cl)cc(C)c1NC(=O)c1cc(C(=O)NCc2ccccc2)nn1-c1ncccc1Cl | 100% | – | 20% | – | – | 100% | – | 100% | – | – | – | – | –
22 | CNC(=O)c1cc(C(=O)Nc2c(C)cc(Cl)cc2C(=O)NC2CC2)n(-c2ncccc2Cl)n1 | 100% | – | 100% | 0% | 20% | 100% | – | 100% | – | 50% | – | – | –
